Assay results reported in ChEMBL document CHEMBL1124697, “A new family of water-soluble, third generation antitumor platinum complexes” (J Med Chem, 1989).
Values joined by “and” are separate entries in the source; they are usually repeats but may differ in a detail not shown here. Equal entries are not always repeated. One block for each substance: values may come before it.

What was measured:
P388 [1] = assay: Percent increase in life span when compound administered at 25.5 mg/kg against P388 leukemia cells in BDF1 mice; assay type: functional, organism-based; set-up: dose 25.5 mg/kg; conditions: Mus musculus
How it was run: (§1)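 BDF1 mice bearing P388, L1210 or cisplatin-resistant L1210 leukemia; ip dosing on days 1, 5 and 9 relative to tumor inoculation, 30-day observation. Median % ILS over controls at optimal dose plus % survivors; ≥25% ILS counted as active, ≥15% reduction in ILS or body weight over controls rated toxic.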

L1210 [2] = assay: Percent survivors when compound administered at 12.5 mg/kg against L1210 leukemia cells in BDF1 mice; assay type: functional, organism-based; set-up: dose 12.5 mg/kg; conditions: Mus musculus
How it was run: (§2)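 BDF1 mice inoculated with P388, L1210 or cisplatin-resistant L1210 leukemia. Compound given ip on days 1, 5 and 9 relative to tumor inoculation, and mice observed for 30 days. Median % increase in life span over controls and % survivors are reported at the optimal dose. Activity requires ILS ≥25%. Toxicity is rated when ILS or body weight is reduced by ≥15%.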

P388 [3] = assay: Percent survivors when compound administered at 25.5 mg/kg against P388 leukemia cells in BDF1 mice; assay type: functional, organism-based; set-up: dose 25.5 mg/kg; conditions: Mus musculus; how it was run: as §2
Colon 26 [4] = assay: Percent in life span when compound administered at 6.2 mg/kg against Colon 26 cells in balb/C mice; assay type: functional, organism-based; set-up: dose 6.2 mg/kg; conditions: Mus musculus
How it was run: (§3)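 Colon 26 in Balb/C mice. Test agents given ip on days 1, 5 and 9 relative to tumor inoculation; mice observed 30 days. Median % increase in life span at optimal dose, with % survivors noted; ILS ≥25% over controls required for activity; ILS or body weight reduced ≥15% versus controls rated toxic.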

Colon 26 [5] = assay: Percent survivors when compound administered at 6.2 mg/kg against Colon 26 cells in balb/C mice; assay type: functional, organism-based; set-up: dose 6.2 mg/kg; conditions: Mus musculus
How it was run: (§4)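 Colon 26 tumor in Balb/C mice. Dosing ip on days 1, 5 and 9 after tumor inoculation, with a 30-day observation period. Readouts are median % increase in life span over control mice and % survivors, given at the optimal dose. Activity threshold is ILS ≥25%. A ≥15% drop in ILS or body weight is rated toxic.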

B16 [6] = assay: Percent increase in life span when compound administered at 0.4 mg/kg against B-16 melanoma cells in […] mice; assay type: functional, organism-based; set-up: dose 0.4 mg/kg; conditions: Mus musculus
How it was run: (§5)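 B-16 melanoma in […] mice; compounds given ip daily on days 1–9 relative to tumor inoculation, animals followed 60 days. Read-out median % increase in life span over controls at optimal dose with % survivors; activity threshold ILS ≥25%; ≥15% reduction in ILS or body weight versus controls rated toxic.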

P388 [7] = assay: Percent survivors when compound administered at 6.2 mg/kg against P388 leukemia cells in BDF1 mice; assay type: functional, organism-based; set-up: dose 6.2 mg/kg; conditions: Mus musculus; how it was run: as §2
Colon 26 [8] = assay: Percent in life span when compound administered at 3.1 mg/kg against Colon 26 cells in balb/C mice; assay type: functional, organism-based; set-up: dose 3.1 mg/kg; conditions: Mus musculus; how it was run: as §3
P388 [9] = assay: Percent increase in life span when compound administered at 6.2 mg/kg against P388 leukemia cells in BDF1 mice; assay type: functional, organism-based; set-up: dose 6.2 mg/kg; conditions: Mus musculus; how it was run: as §1
Colon 26 [10] = assay: Percent survivors when compound administered at 3.1 mg/kg against Colon 26 cells in balb/C mice; assay type: functional, organism-based; set-up: dose 3.1 mg/kg; conditions: Mus musculus; how it was run: as §4
P388 [11] = assay: Percent survivors when compound administered at 12.5 mg/kg against P388 leukemia cells in BDF1 mice; assay type: functional, organism-based; set-up: dose 12.5 mg/kg; conditions: Mus musculus; how it was run: as §2
P388 [12] = assay: Percent increase in life span when compound administered at 12.5 mg/kg against P388 leukemia cells in BDF1 mice; assay type: functional, organism-based; set-up: dose 12.5 mg/kg; conditions: Mus musculus; how it was run: as §1
B16 [13] = assay: Percent increase in life span when compound administered at 12.5 mg/kg against B-16 melanoma cells in […] mice; assay type: functional; conditions: Mus musculus
How it was run: (§6)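 Median % increase in life span versus controls and % survivors are recorded at the optimal dose. ILS ≥25% counts as active, and a ≥15% reduction in ILS or body weight counts as toxic.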

L1210 [14] = assay: Percent increase in life span when compound administered at 50 mg/kg against L1210 leukemia cells in BDF1 mice; assay type: functional, organism-based; set-up: dose 50 mg/kg; conditions: Mus musculus; how it was run: as §1
B16 [15] = assay: Percent increase in life span when compound administered at 25 mg/kg against B-16 melanoma cells in […] mice; assay type: functional, organism-based; set-up: dose 25 mg/kg; conditions: Mus musculus; how it was run: as §5
Colon 26 [16] = assay: Percent survivors when compound administered at 100 mg/kg againstColon 26 cells in balb/C mice; assay type: functional, organism-based; set-up: dose 100 mg/kg; conditions: Mus musculus; how it was run: as §4
Colon 26 [17] = assay: Percent in life span when compound administered at 100 mg/kg againstColon 26 cells in balb/C mice; assay type: functional, organism-based; set-up: dose 100 mg/kg; conditions: Mus musculus; how it was run: as §3
L1210 [18] = assay: Percent survivors when compound administered at 50 mg/kg against L1210 leukemia cells in BDF1 mice; assay type: functional, organism-based; set-up: dose 50 mg/kg; conditions: Mus musculus; how it was run: as §2
B16 [19] = assay: Percent survivors when compound administered at 12.5 mg/kg against B-16 melanoma cells in […] mice; assay type: functional; conditions: Mus musculus; how it was run: as §6
L1210 [20] = assay: Percent increase in life span when compound administered at 50 mg/kg against L1210 cisplatin resistant leukemia cells in BDF1 mice; assay type: functional, organism-based; set-up: dose 50 mg/kg; conditions: Mus musculus; how it was run: as §1
Colon 26 [21] = assay: Percent survivors when compound administered at 50 mg/kg againstColon 26 cells in balb/C mice; assay type: functional, organism-based; set-up: dose 50 mg/kg; conditions: Mus musculus; how it was run: as §4
L1210 [22] = assay: Percent survivors when compound administered at 50 mg/kg against L1210 cisplatin resistant leukemia cells in BDF1 mice; assay type: functional, organism-based; set-up: dose 50 mg/kg; conditions: Mus musculus; how it was run: as §2
B16 [23] = assay: Percent survivors when compound administered at 25 mg/kg against B-16 melanoma cells in […] mice; assay type: functional, organism-based; set-up: dose 25 mg/kg; conditions: Mus musculus; how it was run: as §6
[24] = Water solubility was determined; assay type: ADME; conditions: buffer
P388 [25] = assay: Percent survivors when compound administered at 200 mg/kg against P388 leukemia cells in BDF1 mice; assay type: functional, organism-based; set-up: dose 200 mg/kg; conditions: Mus musculus; how it was run: as §2
P388 [26] = assay: Percent increase in life span when compound administered at 200 mg/kg against P388 leukemia cells in BDF1 mice; assay type: functional, organism-based; set-up: dose 200 mg/kg; conditions: Mus musculus

Substance: Platinum:8,8-Dichloro-1,3-dioxa-7,9-diaza-spiro[4.5]decane
Increase (P388 [1]): 160%
Survivors (L1210 [2]): 0%
Survivors (P388 [3]): 0%
Increase (Colon 26 [4]): 50%
Survivors (Colon 26 [5]): 0%

Substance: Platinum:9,9-Dichloro-2,4-dioxa-8,10-diaza-spiro[5.5]undecane
Increase (B16 [6]): 27%
Survivors (P388 [7]): 3%
Increase (Colon 26 [8]): 41%
Increase (P388 [9]): 173%
Survivors (Colon 26 [10]): 0%

Substance: Platinum:9,9-Dichloro-3-methyl-2,4-dioxa-8,10-diaza-spiro[5.5]undecane
Survivors (P388 [11]): 1%
Increase (P388 [12]): 136%

Substance: Platinum:Formic acid 9-formyloxy-2,4-dioxa-8,10-diaza-spiro[5.5]undec-9-yl ester
Increase (B16 [13]): 61%
Increase (L1210 [14]): 172%
Increase (B16 [15]): 64% and 84%
Survivors (Colon 26 [16]): 3%
Increase (Colon 26 [17]): 127%
Survivors (L1210 [18]): 50%
Survivors (B16 [19]): 3%
Increase (L1210 [20]): 168%
Survivors (Colon 26 [21]): 0%
Survivors (L1210 [22]): 33%
Survivors (B16 [23]): 0%

Water solubility [24]: 100 mg/mL
Substance: Platinum:Formic acid 9-formyloxy-3-methyl-2,4-dioxa-8,10-diaza-spiro[5.5]undec-9-yl ester [listing 1 of 2 here]

Substance: Platinum:Formic acid 9-formyloxy-3-methyl-2,4-dioxa-8,10-diaza-spiro[5.5]undec-9-yl ester [listing 2 of 2 here]
Survivors (P388 [25]): 5%
Increase (B16 [15]): 62%
Increase (P388 [26]): 173%
Survivors (B16 [23]): 0%
